Source: PubChem (Johns Hopkins Ion Channel Center)
MrgX1 PAM: positive allosteric modulators of MrgX1, primary screen, HEK293 cells, Fluo-4 calcium flux | AID 588675, 2011 | Mas-related G-protein coupled receptor member X1 (Homo sapiens), Q96LB2 | FDSS; hits give high values | B-score at 10 µM | hit rate 0.63% among 310,000;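 active = plate-corrected calcium response at least 3 library SD above typical, normal starting fluorescence, not activating the receptor alone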;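 also: compound read alongside a low EC10 to EC30 dose of BAM8-22 agonist; peak minus trough fluorescence over baseline measured at the second addition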
Target sequence (Q96LB2 whole entry, looked up): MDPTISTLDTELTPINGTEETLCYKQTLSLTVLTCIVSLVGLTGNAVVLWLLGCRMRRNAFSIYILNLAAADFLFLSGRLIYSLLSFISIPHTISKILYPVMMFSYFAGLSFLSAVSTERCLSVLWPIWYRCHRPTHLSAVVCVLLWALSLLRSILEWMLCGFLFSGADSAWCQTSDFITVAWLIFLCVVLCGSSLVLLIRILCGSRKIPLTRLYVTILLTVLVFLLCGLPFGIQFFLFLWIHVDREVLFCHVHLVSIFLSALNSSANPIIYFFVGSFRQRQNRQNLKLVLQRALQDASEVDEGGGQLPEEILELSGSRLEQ
MrgX1 ag: agonists of human MrgX1 receptor, primary screen, HEK293 cells, Fluo-4 calcium flux; B-score at 10 µM; hit rate 0.44% among 310,000; Mas-related G-protein coupled receptor member X1 (Homo sapiens), Q96LB2; AID 588627, 2011; Fluo-4 calcium fluorescence, agonist mode; hits give high values;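 active = calcium response B-score plate-corrected fluorescence ratio at least 3 library SD, with starting fluorescence B-score inside 5 SD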
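Material – MrgX1-expressing HEK293 cells · Input – 15,000 cells seeded per well · Dosing – compound as first of three additions · Times – overnight seeding, then 1 h dark dye loading · Measured by – kinetic Fluo-4 NW fluorescence of intracellular calcium · Read-out – B-scored fluorescence response ratio · Benchmarks – positive and negative control wells on each plate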
MrgX1 antag: antagonists of human MrgX1 receptor, primary screen, HEK293 cells, Fluo-4 calcium flux; Mas-related G-protein coupled receptor member X1 (Homo sapiens), Q96LB2; BAM8-22 antagonism; hits give low values; B-score at 10 µM; hit rate 1.3% among 310,000; AID 588676, 2011;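 active = calcium-response B-score plate-corrected more than 3 library SD below zero, starting fluorescence within 5 deviations, no agonist response on first addition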;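 also: peak minus trough fluorescence over baseline after final BAM8-22 challenge near maximal dose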
RGS4 inh: RGS4 inhibitors, primary screen, cell-based, HEK293 M3R inducible RGS4, calcium flux | Regulator of G-protein signaling 4 (Homo sapiens), P49798 | Fluo-4 calcium flux; hits give high values; triggered by carbachol at its EC20 | B-score at 10 µM | hit rate 0.45% among 310,000 | AID 463165, 2010;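 active = B-score, a plate-corrected calcium signal, over three deviations above library mean, with baseline fluorescence within five deviations of library mean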;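 also: RGS4 expression induced by doxycycline in cells with stable M3 receptor; B-score is computed from the integrated fluorescence ratio over baseline after carbachol; higher B-score means a larger calcium signal and so more RGS4 inhibition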
Target sequence (P49798 whole entry, looked up): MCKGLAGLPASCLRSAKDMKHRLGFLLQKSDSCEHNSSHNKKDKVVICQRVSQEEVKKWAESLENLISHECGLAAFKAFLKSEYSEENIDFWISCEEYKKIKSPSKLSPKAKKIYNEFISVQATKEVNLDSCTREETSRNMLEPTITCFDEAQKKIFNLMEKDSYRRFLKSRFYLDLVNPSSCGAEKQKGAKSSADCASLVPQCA
RGS4 act: RGS4 potentiators or activators, primary screen, cell-based, HEK293 M3R inducible RGS4, calcium flux; hit rate 0.92% among 310,000; B-score at 10 µM; carbachol calcium flux Fluo4; hits give low values;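 active = B-score of the integrated calcium signal more than 4 SD below the library mean, with starting fluorescence not abnormally high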;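 also: negative B-score means reduced calcium response which marks RGS4 activation or potentiation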
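test system = HEK293 cells with stable M3R and inducible RGS4 | schedule = recording 10 s baseline at 1 Hz, 100 s post-agonist | technique = Fluo4-AM (2 µM) calcium-flux fluorescence, kinetic read | measure = Agonist-evoked peak-minus-minimum fluorescence over baseline, integrated ratio, B score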
* marks the source's active call; other numbers are inactive results; i = inactive; . = not tested or not shown. Rows were chosen to be rich in hits. Some 3.5% of all compounds tested hit in one or more screens of this group.

SMILES | MrgX1 PAM | MrgX1 ag | MrgX1 antag | RGS4 inh | RGS4 act
COC(=O)C1=C(C)NC(C)=C(C(=O)OC)C1c1ccccc1[N+](=O)[O-] | i | i | i | i | -8.5*
COc1ccc2cc(-c3[nH]ncc3CN3CCCCO3)ccc2c1 | i | 35* | i | i | i
Cc1nn(-c2ccccc2)c(C)c1-c1cc(C(=O)N/N=C/c2ccc(O)cc2)[nH]n1 | i | i | i | i | -7.1*
CCC(C)(C)c1ccc(OCCCC[n+]2cccc(C)c2C)c(C(C)(C)CC)c1 | i | i | -5.3* | i | i
OC1(c2cccs2)CN(c2ccc(Br)cc2)C2=[N+]1CCCS2 (stereo not drawn) | 13* | i | i | i | -7.2*
COc1ccccc1CN1CCCC(CN(CCN(C)C)C(=O)c2ccc(C)cc2)C1 (stereo not drawn) | i | i | i | i | i
N#Cc1cc2c(nc1SCc1ccc(Cl)cc1)CCCC2 | i | i | i | i | -7*
CCCN(CCC)CCCNC(=S)Nc1ccc2nc(N3CCN(C)CC3)cc(C)c2c1 | i | 29* | i | i | i
COc1ccc(C(=O)Nc2cccc3c2CCCC3)c(OC)c1 | i | i | i | i | i
CC(C(=O)Nc1ccccc1-c1ccccc1)N(C)Cc1nc2ccccc2c(=O)[nH]1 (stereo not drawn) | i | i | i | i | i
COc1cccc(NC(=O)CSc2nc3ccccc3nc2N2CCOCC2)c1 | i | i | i | i | i
CC(C)CC(=O)NC(=S)Nc1nc(-c2cccc3ccccc23)cs1 | i | i | i | i | -7.1*
CC1=C(C)/C(=N\OS(=O)(=O)c2ccccc2)C=CC1=O | i | 33* | i | i | i
Nc1ccc(OCc2ccccc2)cc1 | i | i | i | i | i
CSC(=S)N/N=C(\C)c1ccc(Br)cc1 | i | i | i | i | i
O=C(c1ccc2c(=O)n3c(nc2c1)CCC3)N1CCN(S(=O)(=O)c2cccc(F)c2)CC1 | i | i | i | i | i
CCCN(CC1CC1)c1nc(C)nc(Nc2c(Cl)cc(Cl)cc2Cl)c1Cl | i | i | i | i | i
CC(=O)CSc1ncnc2sc3c(c12)CCC3 | i | i | i | i | i
O=C(NC1CCN(Cc2ccccc2)CC1)c1ccccc1OCc1ccccc1Cl | 10* | i | i | i | i
Cc1ccccc1SCC(=O)OCC(=O)Nc1sccc1C(N)=O | i | i | i | i | i
COc1ccccc1OCCn1cc(C(=O)c2ccco2)c2ccccc21 | i | i | i | i | -7.4*
CC1CC1C(=O)N(C)CC(=O)Nc1cccc(F)c1 (stereo not drawn) | i | i | i | i | i
CCOc1cc(/C=C2\SC(=S)N(NS(=O)(=O)c3ccc(C)cc3)C2=O)ccc1O | i | 52* | i | i | i
CCc1cccc(NC(=O)C2CCN(S(=O)(=O)c3ccc4[nH]c(=O)ccc4c3)CC2)c1 | i | i | i | i | i
C/C(CCc1oc2ccccc2c1-c1ccc(C)o1)=N/O | i | 28* | i | i | i
SMILES | MrgX1 PAM | MrgX1 ag | MrgX1 antag | RGS4 inh | RGS4 act
COc1cc(/C=N/n2cc(-c3ccccc3)[nH]c2=S)cc(OC)c1O | 11* | i | i | i | i
O=C(c1ccc(OC2CCN(C/C=C/c3ccc(F)cc3)CC2)cc1)N1CCCC1 | i | i | i | i | i
CCOc1ccc(CNC(=O)Cn2nc(C)c3c(C)n(-c4ccc(C)cc4)nc3c2=O)cc1 | i | i | i | i | i
COc1ccc(OC)c(CN2CCN(Cc3cc(=O)oc4cc(O)ccc34)CC2)c1 | i | i | i | i | i
CN1CCN(C(=O)CCCN2C(=O)/C(=C/c3cccc(Br)c3)SC2=S)CC1 | . | . | . | i | -7.2*
CCCCCCc1cc2cc(-c3nnc(-c4cc(OC)c(OC)c(OC)c4)o3)c(=O)oc2cc1O | i | 80* | i | i | i
CC(=O)c1c(C(C)=O)c(C)n(C(c2ccccc2)c2ccccc2)c1C | i | i | i | i | i
COc1ccc(-c2c[n+](CC(=O)N3c4ccccc4Sc4ccccc43)c3n2CCC3)cc1 | i | i | i | i | -8.9*
C=CCn1c(C)cc(C(=O)CN2NS(=O)(=O)c3ccccc3C2=O)c1C | 7.1* | i | i | i | i
O=C(Nc1nc2c(F)cc(F)cc2s1)c1ccc([N+](=O)[O-])o1 | 8.6* | i | i | i | i
COc1nc(Oc2ccc(C(=O)O)cc2)nc(Oc2ccc(C(=O)O)cc2)n1 | i | i | i | i | i
COc1ccc(OCC(=O)Nc2c(C)ccc3nsnc23)cc1 | i | i | i | i | i
CNC(=O)/C(C#N)=C/c1ccc(-c2ccc(OC)cc2[N+](=O)[O-])o1 | i | i | -5.2* | i | i
CC(C)[N+](C)(CCOC(=O)C1c2ccccc2Oc2ccccc21)C(C)C | i | i | i | i | -8.5*
CC(/C=N/n1c(-c2ccccc2)n[nH]c1=S)=C\c1ccco1 | i | i | i | i | -7.2*
Cc1nc(-c2cc(C#N)c(Sc3cccc(C(F)(F)F)c3)nc2C)cs1 | i | i | i | i | i
C[N+]1(C)CCCC(OC(=O)C(O)(c2ccccc2)c2ccccc2)C1 (stereo not drawn) | i | i | i | i | -11*
O=C(NNC(=S)NC(=O)c1ccccc1[N+](=O)[O-])c1ccccc1O | i | i | i | i | i
COc1ccc(N(CC(=O)Nc2cc(C)ccc2C)S(=O)(=O)c2c(C)[nH]c(=O)[nH]c2=O)cc1 | i | i | i | i | i
O=C(/C=C/c1ccccc1Br)c1ccc2c(c1)OCO2 | i | i | i | i | -11*
COc1ccccc1CCC(=O)N1CCN(S(=O)(=O)c2cccc(F)c2)CC1 | i | i | i | i | i
O=C(c1cc2ccccc2cc1O)N1CCN(c2ccc([N+](=O)[O-])cc2)CC1 | i | i | i | i | i
O=C(Nc1ccc(Oc2ccccc2)cc1)C1CCN(c2c3c(nc4ncnn24)CCC3)CC1 | i | i | i | i | -12*
COc1ccc(C(=O)CCN2CCN(c3ccc(OC)cc3)CC2)cc1 | i | i | i | i | i
